A selection: hits, their analogues and other compounds. The true share with any hit is near 2.7%.
NR2E3 ag-1 = NR2E3 agonists in two-hybrid cells, primary screen, cell-based, luminescence, CHO-S, Gal4-NCOR/VP16-NR2E3 | luciferase | inhibition of corepressor binding, % at 3.98 µM | hit rate 0.35% among 360,000 | AID 602229, 2012;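 active = inhibition above the mean of all tested compounds plus 3 SD, cut at about 70% in these data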;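 also: 0% = DMSO with NR2E3 transfected cells and 100% = cells lacking NR2E3 construct; higher means lower luciferase signal from less NR2E3 corepressor binding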
Target sequence (Q9Y5X4 whole entry, looked up, the tested form may be a part): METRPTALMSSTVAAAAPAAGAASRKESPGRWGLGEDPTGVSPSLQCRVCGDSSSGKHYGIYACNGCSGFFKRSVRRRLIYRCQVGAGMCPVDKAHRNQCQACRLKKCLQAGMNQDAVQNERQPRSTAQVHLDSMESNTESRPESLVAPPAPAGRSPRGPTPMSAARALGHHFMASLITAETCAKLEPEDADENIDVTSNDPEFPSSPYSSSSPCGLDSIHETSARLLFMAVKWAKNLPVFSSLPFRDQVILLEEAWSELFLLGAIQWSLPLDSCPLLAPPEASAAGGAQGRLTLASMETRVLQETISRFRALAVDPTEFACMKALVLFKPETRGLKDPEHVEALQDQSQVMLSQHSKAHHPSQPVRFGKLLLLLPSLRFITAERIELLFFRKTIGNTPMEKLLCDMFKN
MC4R barr agon = MC4R agonists recruiting beta-arrestin, primary screen, cell-based, luminescence, agonist arm of biased-ligand search | Melanocortin receptor 4 (Homo sapiens), P32245 | U2OS MC4R beta-arrestin complementation; percent of melanotan II response, DMSO zero | activation, % at 8.9 µM | hit rate 0.98% among 360,000 | AID 540308, 2011;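 active = activation above a per-plate cutoff, the mean activation of sample wells on that plate plus 3 SD, cut at about 8% in these data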
MC4R antagonist = MC4R antagonists of cAMP signaling, primary screen, cell-based, TR-FRET, antagonist arm of biased-ligand search; inhibition, % at 6.5 µM; Melanocortin receptor 4 (Homo sapiens), P32245; MC4R-expressing cells, MTII-stimulated cAMP, LANCE TR-FRET; hit rate 0.48% among 360,000;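 active = inhibition above its plate's cutoff, the mean of tested wells on that plate plus 3 SD, cut at about 29% in these data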;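 also: 0% = Melanotan II alone and 100% = Melanotan II plus saturating MCL0020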
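System – human MC4R-expressing U2OS cells · Also added – Melanotan II · Dosing – one concentration, 6.5 µM nominal · Timing – 30-min compound, 1-h challenge, 1-h detection, room temperature · Measured by – Eu-cAMP/anti-cAMP TR-FRET, emission 671 nm · Replicates – singlicate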
PG9 Ab binder = binders of HIV-1 gp120 antibody PG9, primary screen, biochemical, TR-FRET; AID 624416, 2012; HIV-1 gp120 / PG9 antibody interaction; TR-FRET gp120-PG9 antibody binding; hit rate 0.43% among 360,000; inhibition, % at 6.7 µM; in the data active = inhibition above about 8.5%
NR1D1 modulator = modulators of Rev-erb alpha DNA binding, primary screen, biochemical, FITC-DNA, fluorescence polarization, uHTS. activity, % at 10 µM. hit rate 0.79% among 370,000. AID 1259318, 2017. Rev-erbα–FITC-DNA binding, 90 min;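 active = activity above about 14%, limit read from the data; passing the limit was not always enough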;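 also: 0% = DMSO wells with 35 nM protein and 100% = DMSO wells with 750 nM protein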
NR2E3 ag-2 = inhibitors of NR2E3-RetCOR corepressor binding, primary screen, NR2E3 agonist project, biochemical, TR-FRET, GST-NR2E3, biotin-RetCOR; 1536-well; AID 2300, 2010; inhibition of corepressor binding, % at 4.78 µM; Photoreceptor-specific nuclear receptor (Homo sapiens), Q9Y5X4; hit rate 0.12% among 320,000;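 active = percent inhibition above the cutoff of mean plus 3 SD of all tested compounds, set per screening campaign, cut at about 20% in these data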;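 also: 0% = DMSO wells and 100% = biotin wells as full block of FRET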
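Material – GST-tagged NR2E3 plus biotinylated RetCOR corepressor · Quantity – NR2E3 fusion 1.35 nM · Times – 5 h incubation at 4 °C · Medium – pH 7.5 Tris-based buffer · Technique – TR-FRET, Eu(K)-anti-GST donor, streptavidin-D2 acceptor, ex 340, em 617/671 nm · Benchmarks – high control biotin, low control 0.6% DMSO · Format – 1536-well plates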
Rev-erbA confirm = modulators of Rev-erb alpha DNA binding, confirmation, biochemical, FITC-DNA, fluorescence polarization, single point; 90 min; shares compounds with NR1D1 modulator; hit rate 61% among 3,000; activation, % at 25 µM;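 active = activation at or above a set limit, or at least 3 SD above the negative control mean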;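 also: 0% = 35 nM protein with DMSO and 100% = 750 nM protein high control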
RORg counter = modulation of RORgamma DNA binding, dose response, counter-screen for Rev-erb alpha modulator project, biochemical, fluorescence polarization, FITC-DNA; shares compounds with NR1D1 modulator; purified RORgamma protein-FITC-DNA binding; IC50, µM; hit rate 8% among 910;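 active = Compounds whose fitted half-maximal concentration for disrupting protein-DNA binding is below 10 micromolar; the record names Rev-erb in its text, so the target is in doubt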
An asterisk follows results filed as active; i = inactive; . = no result given.

SMILES	NR2E3 ag-1	MC4R barr agon	MC4R antagonist	PG9 Ab binder	NR1D1 modulator	NR2E3 ag-2	Rev-erbA confirm	others
COc1ccc(-n2c(SCC(=O)NC3CCCCC3)nc3ccsc3c2=O)cc1	0	-2	18	1	49*	-2	33*	RORg counter=>40
Cc1ccc(N=c2c([N+](=O)[O-])nn(-c3ccc4c(c3)OCCO4)n2O)c(Cl)c1	.	.	.	.	.	-1	.
CCOc1ccc(NC(=O)CN(C)CC(=O)Nc2ccccc2C#N)cc1OCC	24	-1	8	0	-4	5	.
CCC(=O)c1ccc(OCC(=O)Nc2ccccc2C(=O)NC2CC2)cc1	-7	0	6	-2	22*	5	96*	RORg counter=i
O=C(O)c1cc(-c2ccc(/C=C3/SC(=S)N(Cc4ccccc4)C3=O)o2)ccc1Cl	-6	-1	-1	-3	21*	.	18
CC(=O)Oc1ccc2oc(/C=C/N(C)C)c([N+](=O)[O-])c2c1	-31	-3	-27	-9	25*	-6	43*	RORg counter=>40
COc1ccc(S(=O)(=O)N2CCC(C(=O)NC3CC(C)(C)NC(C)(C)C3)CC2)cc1	19	-2	5	-1	-5	3	.
COc1ccc(C(=O)N2CCCC2(C)C(=O)NCC(C)C)cc1C(F)(F)F (centres undefined)	17	0	1	1	4	.	.
CCOC(=O)c1cc2c(ccc3ccccc32)oc1=O	3	-2	6	3	-4	0	.
O=C(Nc1ccccc1F)C1CCCC1	-6	-4	12	0	-3	-1	.
Cc1ccc(-c2nnc(-n3ncc(C#N)c3N)c3ccccc23)cc1C	-12	4	13	-1	33*	-1	27*
CCCCN1CC(COCc2ccccc2)Oc2cccc(F)c2S1(=O)=O (centres undefined)	-24	0	6	-2	12	.	.
Cc1ccc2cc(CN(c3cccc(C)c3C)S(=O)(=O)c3ccccc3)c(=O)[nH]c2c1	-25	-1	-10	-3	20*	0	-2
O=C(OCC(=O)N1CCN(S(=O)(=O)c2ccc(Cl)cc2)CC1)c1cc(Br)ccc1O	-26	-1	13	1	121*	-2	80*	RORg counter=i
O=C(NCc1ccccc1)c1cc(-c2ccncc2)nc2ccccc12	16	0	1	-1	6	3	.
CC1(C)C=C2C(=NN(c3ccccc3)C(N)=C2C#N)CO1	4	0	15	-1	19*	-1	11
O=C(CN1C2CCCC1CC(NC(=O)c1ccccc1)C2)NC1CC1 (centres undefined)	-15	0	15	1	-1	1	.
COc1ccc(OC)c2[nH]c(=O)c(CCNC(C)=O)cc12	-32	2	16	2	2	3	.
CCOC(=O)c1cc(-c2ccc3c(c2)OCO3)nc2onc(C)c12	6	0	1	1	33*	0	9
Clc1ccc(-c2nc3ccc(Br)cn3c2Cc2cccc(Cl)c2)cc1	25	.	.	5	25*	.	19*
COc1ccc(C(=O)c2c(-c3ccc(OC)cc3)oc3ccc(-c4ccc(OC)nc4)cc23)cc1	-6	0	10	-1	17*	9	2
COc1ccc(-c2noc(COc3ccc4ccccc4c3Br)n2)cc1OC	-7	-3	2	0	29*	1	17*
COc1ccc(NC(=O)N2CCN(S(=O)(=O)c3ccc(F)cc3)CC2)c(OC)c1	-6	-2	-1	-4	0	.	.
CC(=O)c1cccc(-c2ccnc3c2CC(C(=O)NCCC(F)(F)F)O3)c1 (centres undefined)	-10	2	-5	0	1	.	.
O=C(COC(=O)c1cccnc1Cl)Nc1ncc(Cl)cc1Cl	1	0	-3	2	-8	7	.
SMILES	NR2E3 ag-1	MC4R barr agon	MC4R antagonist	PG9 Ab binder	NR1D1 modulator	NR2E3 ag-2	Rev-erbA confirm	others
O=C(NCc1ccc(-c2nc3ccccc3s2)cc1)c1ccc(Br)o1	-87	2	3	-5	21*	2	13
Cc1ccc(C)c(C(=O)Cn2ncc(Cl)c(Cl)c2=O)c1	9	-2	21	-4	0	10	.
Cc1ccc(NC(=O)NC(=O)COc2ccc(Cl)cc2Cl)c(C)c1	4	-2	0	0	2	3	.
COc1cccc(C#Cc2c(C=O)n(C)c3ccccc23)c1	-12	2	14	1	2	-3	.
O=C(CSc1nc2ccccc2nc1N1CCCCC1)N1CCN(S(=O)(=O)c2cc(Cl)ccc2Cl)CC1	.	.	.	.	28*	.	30*	RORg counter=>40
CCOC(=O)c1c(NC(=O)C2CC2)sc2c1CC(C)(C)OC2	10	-2	9	0	4	-3	.
CC1Sc2ccc(C(=O)O)cc2NC1=O (centres undefined)	2	0	0	1	5	2	.
COc1cc(-n2c(C)nc3cc(C(=O)N4CCCN(C(C)=O)CC4)ccc32)cc(OC)c1OC	.	.	.	.	6	.	.
COC(=O)c1cc2c(c3c4cc(OC)ccc4n(S(=O)(=O)c4cccc(C)c4)c13)C(=O)N(Cc1ccc(C(F)(F)F)cc1)C2	.	.	.	1	18*	.	8
O=C1/C(=C/c2ccc(N3CCCC3)cc2)NC(=S)N1C1CC1	-14	1	3	-9	27*	-7	27*
COC(=O)CSc1cnc2ccccc2n1	-1	0	12	1	4	2	.
CCC(=O)N1CCCC(C)(C(=O)Nc2ccc3scnc3c2)C1 (centres undefined)	-3	-1	2	2	19*	.	3
Cc1ccc(Oc2nccc(-c3ccc(Cl)cc3)n2)cc1	-51	2	11	1	47*	4	46*	RORg counter=>40
CCOC(=O)C1=CN(Cc2ccco2)S(=O)(=O)NC1c1cccc(OC)c1 (centres undefined)	-7	0	16	0	-2	.	.
